Measurements taken from ChEMBL document CHEMBL3228015, “Azaprostanoic acid derivatives. Inhibitors of arachidonic acid induced platelet aggregation” (1979).
The source made the active and inactive calls. The calls are words filed in the database; no cut-off is given here.

What was measured:
[1] = system: Platelet; assay: Inhibition of 400 uM arachidonate-induced platelet aggregation in human platelet-rich plasma at 10 uM by turbidometric method; assay type: functional
Procedure, shortened: (§1)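 Citrated human PRP from normal donors (no aspirin for 48 h), centrifuged at 164g to remove red cells, kept at 25 °C. Reagents added as 10 μL per 1 mL PRP. Inhibitor held at 10^-5 M while arachidonate concentration varied. Turbidometric (Born) aggregation at 37 °C over 3 min; % inhibition from a single blood sample, representative of several determinations.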

[2] = system: Platelet; assay: Inhibition of 300 uM arachidonate-induced platelet aggregation in human platelet-rich plasma at 10 uM by turbidometric method; assay type: functional; procedure, shortened: as §1
[3] = molecular target: T1, Cyclooxygenase (Bos taurus) (UniProt O62664+O62698); assay: Inhibition of cyclooxygenase activity in bovine seminal vesicles assessed as arachodonic acid dependent formation of adenochrome from L-epinephrine at 500 uM; assay type: protein assay
Procedure, shortened: (§2)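 Prostaglandin synthetase from a crude freeze-dried beef seminal vesicle powder, 6.7 mg/mL per assay, solubilized with 0.05% Triton X-100. Activity measured as arachidonic acid dependent adrenochrome formation from L-epinephrine (Takeguchi–Sih method, minor modification). Highest test concentration 5×10^-4 M; indomethacin 2×10^-5 M as reference.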

[4] = system: Platelet; assay: Inhibition of ADP-induced primary platelet aggregation in aspirin-treated human platelet-rich plasma at 100 uM after 2 mins by turbidometric method; assay type: functional
Procedure, shortened: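 PRP from donors free of aspirin for 48 h, centrifuged at 164g and held at 25 °C, then incubated 15 min with aspirin (1 mg/mL). Test agent (100 μM) added 2 min before 10 μM ADP. Primary aggregation compared with aspirin alone, read turbidometrically (Born) at 37 °C over 3 min.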

[5] = system: Platelet; assay: Inhibition of 500 uM arachidonate-induced platelet aggregation in human platelet-rich plasma at 10 uM by turbidometric method; assay type: functional; procedure, shortened: as §1
[6] = molecular target: T1, Cyclooxygenase (Bos taurus); assay: Inhibition of cyclooxygenase activity in bovine seminal vesicles assessed as arachodonic acid dependent formation of adenochrome from L-epinephrine at 100 uM; assay type: protein assay; procedure, shortened: as §2
[7] = molecular target: T1, Cyclooxygenase (Bos taurus); assay: Inhibition of cyclooxygenase activity in bovine seminal vesicles assessed as arachodonic acid dependent formation of adenochrome from L-epinephrine at concentration of one order of magnitude greater than that necessary for 100% inhibition of platelet aggregation; procedure, shortened: as §2

Compound | inhibition (INH) [1] | inhibition (INH) [2] | inhibition [3] | inhibition [4] | inhibition (INH) [5] | inhibition [6] | inhibition [7]
CCCCCCCN[C@H]1CCC[C@H]1CCCCCCC(=O)O (relative stereo) | 11% | 43% | inactive | inactive | 0% | – | –
O=C(O)CCCCCC[C@@H]1CCC[C@@H]1NCc1ccccc1 (relative stereo) | – | – | – | inactive | – | – | –
CCCCCCCCN[C@H]1CCC[C@@H]1CCCCCCC(=O)O (relative stereo) | 7% | 71% | 30% | – | 0% | – | –
CCCCCCCCN[C@H]1CCC[C@H]1CCCCCCC(=O)O (relative stereo) | 11% | 50% | 30% | – | 0% | – | –
CCCCCCN[C@H]1CCC[C@@H]1CCCCCCC(=O)O (relative stereo) | 0% | 14% | inactive | – | 0% | – | –
O=C(O)CCCCCC[C@H]1CCC[C@@H]1NCc1ccccc1 (relative stereo) | 0% | 0% | inactive | inactive | 0% | – | –
CCCCCNCC[C@@H]1CCC[C@@H]1CCCCCCC(=O)O | 16% | 91% | – | inactive | 0% | inactive | –
CCCCCCCN[C@H]1CCC[C@@H]1CCCCCCC(=O)O (relative stereo) | 66% | 100% | inactive | inactive | 19% | – | < 10%
